Measurements reported in PubChem BioAssay AID449763 (Sanford-Burnham Center for Chemical Genomics, 2010).
Screen size: about 330,000 compounds; about 1,100 (0.33%) were called active. The sample as a whole holds a higher share of actives than the screen did. Unmarked numbers belong to inactive results.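 The calls were made as follows: active = at 10 µM dose, activation of 40% or more, normalized to positive control; inactive = the rest.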

experiment: activators of apoptotic CHOP UPR arm, primary screen, cell-based, CHO-CHOP luciferase reporter, luminescence, uHTS (AID 449763); details: at 10 µM, stronger effect = higher value, percent of tunicamycin response over DMSO baseline;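 also: 100% = tunicamycin at 10 µg/mL and 0% = DMSO alone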
Method in brief: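 Test system: CHO CHOP reporter cells. Input: 500 CHO-CHOP cells per well. Medium: F12 with 10% FBS. Technique: luciferase luminescence. Measure: percent activation relative to tunicamycin control. Dosing: 10 µM compound, 0.5% DMSO. Timing: 16-18 h cell attachment, then 6 h compound exposure, 37 °C.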

| Structure (SMILES) | activation |
| --- | --- |
| O=C(CSc1nc2ncccc2[nH]1)Nc1ccc2c(c1)OCCO2 | 0.487% |
| C(=N/Nc1cc(N2CCOCC2)nc(N2CCOCC2)n1)/c1ccccc1 | 4.25% |
| CCc1noc(C)c1C(=O)NNC(=O)c1ccc(F)cc1 | -0.408% |
| O=C(NNS(=O)(=O)c1ccccc1)c1cnn(-c2ccc(Cl)cc2)c1C(F)(F)F | 2.88% |
| C=Cn1c(C(=O)O)ccc1-c1ccc(OC)cc1 | -1.21% |
| Cc1cc2c(cc1S(=O)(=O)NCc1ccc(Cl)cc1)OCC(=O)N2 | -0.754% |
| O=C(O)c1cccc(NC(=O)c2cc(-c3cccc(Cl)c3)nc3ccccc23)c1 | 2.21% |
| COC(=O)c1cc(CNC(=O)CC(C)c2ccccc2)ccc1OC (stereo not given) | 2.14% |
| COc1ccc(C(=O)NCC(=O)N/N=C/c2cccnc2)cc1 | 2.52% |
| C=C(C)CNC(=S)Nc1ccc(S(=O)(=O)Nc2cnc3ccccc3n2)cc1 | -2.1% |
| Cc1cccc(C)c1NC(=O)CN(C)C(=O)CCC(=O)c1ccccc1 | 0.683% |
| O=C1Nc2ccc(Br)cc2/C1=N/N=C/C1=C(N2CCOCC2)C(=C\c2ccccc2)/CC1 | 46.3% (active) |
| COc1ccc(OC)c(Nc2nc(-c3ccc(O)c(O)c3)cs2)c1 | 74.3% (active) |
| CC(C)(C)Nc1nc(-c2ccccn2)nc2ccccc12 | 61.4% (active) |
| COc1ccc(OC)c(-c2csc(NC(=O)COC(=O)C3CC3)n2)c1 | 1.31% |
| COc1ccc(CN2CN(C(C)C)CSC2=S)cc1 | 0.456% |
| CC(=O)Nc1ccc(NC(=O)COC(=O)c2ccccc2C(=O)c2ccccc2)cc1 | 1.65% |
| COc1cc(NS(=O)(=O)c2ccc3ccccc3c2)c2ncccc2c1 | 409% (active) |
| CC[C@H](C)C(=O)N[C@H]1CCCN1C(=O)/C=C/c1ccccc1 | -0.778% |
| O=C(N/N=C/c1ccc(Cl)cc1)c1nc2ccc([N+](=O)[O-])cc2c(=O)[nH]1 | 0.124% |

| Structure (SMILES) | activation |
| --- | --- |
| Cn1nccc1NC(=O)Nc1ccc(OC(F)(F)F)cc1 | 0.489% |
| COc1ccc(S(=O)(=O)N2CCOCC2)cc1NC(=O)CSc1ncnc2ccccc12 | -1.54% |
| Cc1ccc(C(=O)N/C(=C/c2ccc(-c3cccc([N+](=O)[O-])c3)o2)C(=O)NCCCN(C)C)cc1 | -0.289% |
| COc1cc(CC(=O)N/N=C/c2ccccc2)c([N+](=O)[O-])cc1OC | 0.0789% |
| Cc1ccc(OCc2nnc(SC3CCc4ccccc4C3=O)n2C)cc1 (stereo not given) | 0.0439% |
| Cc1cc(NC(=O)CS(=O)(=O)c2cn(C)c3ccccc23)no1 | 1.58% |
| O=C(O)c1ccc(N/N=C/c2ccc3ncccc3c2)cc1 | -10.5% |
| CCOc1ccc(N2C(=O)CC(N(O)c3ccccc3)C2=O)cc1 (stereo not given) | 185% (active) |
| Cc1cc(N/N=C\c2ccc(Br)cc2)nc(-n2nc(C)cc2C)n1 | 49.5% (active) |
| O=C(/C(=C/c1cccc(Cl)c1)c1nc2ccccc2[nH]1)c1ccccc1 | 349% (active) |
| Cc1ccsc1C(=O)OCC(=O)c1cc(C)n(CC2CCCO2)c1C (stereo not given) | -8.43% |
| COc1cccc(-n2c(SCC(=O)NC3CCCCC3)nc3n[nH]c(C)c3c2=N)c1 | -0.882% |
| O=C(CSCc1ccccc1)Nc1ccccc1 | 2.11% |
| COc1ccc(CN2C(=O)CN=C2Nc2ccc(C)cc2C)cc1 | 1.91% |
| COc1cc(/C=C2/C(=O)ON=C2C)ccc1OCc1cccc(F)c1 | 30.3% |
| Cn1cc(CN2CCC(C(O)CCc3ccccc3)CC2)c(-c2ccccc2F)n1 (stereo not given) | -1.46% |
| O=C1CCN(C(=O)Nc2ccccc2)N1 | -2.23% |
| C[C@@H]1C[C@@H]2O[C@H]2/C=C\C=C\C(=O)Cc2c(Cl)c(O)cc(O)c2C(=O)O1 | 145% (active) |
| CCc1ccc2c(c1)C1(NN=C(c3ccccc3)S1)C(=O)N2 (stereo not given) | 135% (active) |
| c1ccc2c(NCC3CCCO3)nc(-c3ccncc3)nc2c1 (stereo not given) | -0.369% |

| Structure (SMILES) | activation |
| --- | --- |
| O=S(=O)(c1ccccc1)N(Cc1cccc(F)c1)c1ccccc1 | -1.78% |
| Cc1ccc(NC(=O)C(=O)NCc2ccc(/C=N/NC(=O)c3c(C)nc4cc(C)ccn34)o2)cc1 | 4.97% |
| COc1ccccc1P(=O)(c1ccccc1)c1ccccc1NC(C)=O (stereo not given) | -0.343% |
| Cc1cc(C)nc(S/C=C/C(=O)c2ccccc2)n1 | 64.1% (active) |
| CCOc1ccc(N2C(=O)CC(N(CCc3ccc(OC)c(OC)c3)C(=S)Nc3ccccc3)C2=O)cc1 (stereo not given) | 1.65% |
| CN(CC(=O)NC1CCN(Cc2ccccc2)CC1)S(=O)(=O)c1ccc(Cl)s1 | -1.76% |
| N#CCN(C(=O)COC(=O)C1CC2CCCC(C1)C2=O)c1ccccc1 (stereo not given) | -1.48% |
| CC1(C(=O)N/N=C/c2cc3c(cc2Br)OCO3)CC1(Br)Br (stereo not given) | 1.01% |
| Cc1ccc(CN2CCCOCCS2(=O)=O)cc1 | -0.00453% |
| Cc1onc(C(=O)NCc2ccc(F)cc2)c1[N+](=O)[O-] | -0.611% |
| O=C1CC(c2ccccc2)CC(O)=C1C=NCCN1CCOCC1 (stereo not given) | -2.31% |
| Cc1ccc(C2NC(=S)NC3=C2N2CCC3CC2)cc1 (stereo not given) | -2.03% |
| CCOC(=O)/C=c1\s/c(=C\c2ccc(C#N)cc2)c(=O)n1CC(=O)Nc1cccc(C)c1C | 75.5% (active) |
| O=C(CSc1nc2ccccc2c(=O)n1CCCO)NC1CC1 | 1.02% |
| O=C(NCC12CC3CC(C1)CC(CNC(=O)N1CCCC1)(C3)C2)N1CCCC1 | -2.08% |
| CC(C)CCNC(=O)Cn1c(=O)oc2cc(S(=O)(=O)N3CC(C)CC(C)C3)ccc21 (stereo not given) | 0.0919% |
| CCOc1ccc(Br)cc1CSC(=N)N | 0.704% |
| O=C(c1c(F)cccc1F)N1CCN(S(=O)(=O)c2ccc3c(c2)OCCO3)CC1 | 2.02% |
| COC(=O)C(=Nc1ccccc1)/C(C(=O)C(=O)N(C)c1ccccc1)=C(\O)c1ccc(Cl)cc1 | 0.244% |
| O=C(CSc1ccccc1)Nc1ccc(C(=O)Nc2cccc(O)c2)cc1 | 2.1% |
